Measured values as given in ChEMBL document CHEMBL1255524, “Identification of 2,3,6-trisubstituted quinoxaline derivatives as a Wnt2/β-catenin pathway inhibitor in non-small-cell lung cancer cell lines” (Bioorg Med Chem Lett, 2010).
Calls of active or inactive are those of the source. The rule behind the calls is not given here.

Legend:
[1] = Inhibition of […] signaling in human A549 cells assessed as inhibition of cell proliferation after 24 hrs by MTT assay; conditions: A549, 24 h
[2] = test system: A549; experiment: Reduction of beta-casein expression level in cytosolic fraction of human A549 cells expressing Wnt2 by Western blotting; assay type: functional, cell-based
[3] = test system: A549; experiment: Reduction of beta-casein expression level in nuclear fraction of human A549 cells expressing Wnt2 by Western blotting; assay type: functional, cell-based
[4] = Inhibition of […] signaling in human A549 cells assessed as inhibition of cell proliferation at 15% of IC50 concentration after 24 to 48 hrs by MTT assay; assay type: cell-based
[5] = test system: A549; experiment: Reduction of beta-casein expression level in human A549 cells expressing Wnt2 by Western blotting; assay type: functional, cell-based
[6] = target: T1, Protein Wnt-2 (Homo sapiens) (UniProt P09544); experiment: Inhibition of Wnt2 signaling pathway in human A549 cells assessed as inhibition of beta-casein-mediated Tcf/Lef transcriptional activity after 24 hrs by dual luciferase reporter gene assay relative to control; assay type: cell-based; design: concentration or dose not given beside the values; conditions: concentration not given here
T1 sequence (whole entry): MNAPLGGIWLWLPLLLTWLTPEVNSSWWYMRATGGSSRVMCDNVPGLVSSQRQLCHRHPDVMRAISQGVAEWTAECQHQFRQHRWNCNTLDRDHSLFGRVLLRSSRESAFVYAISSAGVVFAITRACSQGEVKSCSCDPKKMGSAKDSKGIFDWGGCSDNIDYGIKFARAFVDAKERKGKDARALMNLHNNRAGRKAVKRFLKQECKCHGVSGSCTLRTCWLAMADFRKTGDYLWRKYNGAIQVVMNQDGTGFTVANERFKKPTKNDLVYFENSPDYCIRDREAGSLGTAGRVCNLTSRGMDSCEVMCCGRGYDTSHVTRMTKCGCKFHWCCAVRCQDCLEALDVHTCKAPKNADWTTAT
Method in brief: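 A549/Wnt2 cells (4 × 10⁴) transiently co-transfected with 1 lg pSuperTopflash (eight Tcf sites upstream of firefly luciferase) or pSuperFopflash (mutated Tcf sites, negative control) plus 15 ng pRL-TK. Compounds applied at the proliferation IC₅₀, 37 °C, 24 h. Lysed; firefly and Renilla read by dual-luciferase. Firefly/Renilla ratio, triplicates, mean ± SEM, relative to untreated cells.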

[7] = Inhibition of […] signaling in human H460 cells assessed as inhibition of cell proliferation after 24 hrs by MTT assay; assay type: cell-based
[8] = target: T1, Protein Wnt-2 (Homo sapiens); experiment: Inhibition of Wnt2 signaling pathway in human H460 cells assessed as inhibition of beta-casein-mediated Tcf/Lef transcriptional activity IC50 concentration after 24 hrs by dual luciferase reporter gene assay relative to control; assay type: cell-based
Method in brief: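 H460/Wnt2 cells transiently co-transfected with SuperTopflash and pRL-TK Renilla control. Compounds given at the A549 proliferation IC₅₀, 37 °C, 24 h. Dual firefly/Renilla luciferase read-out as normalized ratio, triplicates, mean ± SEM, versus untreated cells.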

[9] = Inhibition of […] signaling in human A549 cells assessed as inhibition of cell proliferation at 30% of IC50 concentration after 24 to 48 hrs by MTT assay; assay type: cell-based
[10] = Inhibition of […] signaling in human A549 cells assessed as inhibition of cell proliferation after 24 to 48 hrs by MTT assay; assay type: cell-based
Method in brief: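 MTS proliferation assay in A549/Wnt2 cells. Cells seeded at 5 × 10³ per well and left about 24 h to attach. Compounds added at various concentrations; growth read at 24 and 48 h after treatment. MTS reagent for 30 min at 37 °C in CO₂, then absorbance at 490 nm.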

IC50 [1] | inhibition [6] | inhibition [8] | SMILES | Activity [2] | Activity [3] | inhibition [4] | Activity [5] | inhibition [7] | inhibition [9] | inhibition [10]
3770 nM | 30% | – | CN(C)c1ccc(C#Cc2nc3cc(F)ccc3nc2OCCCN2CCCCC2)cc1 | Active | Active | Active | Active | Active | – | –
3800 nM | > 80% | > 80% | CN1CCC[C@H]1COc1nc2ccc(N)cc2nc1C#Cc1ccccc1 | Active | Active | Active | Active | Active | – | –
1610 nM | 30% | – | Cc1cccc(C#Cc2nc3ccccc3nc2OCCCN2CCCCC2)c1 | Active | Active | Active | Active | Active | – | –
7900 nM | > 80% | – | CCN(CC)CCOc1nc2cc(NC(=O)N(C)Cc3ccc(F)cc3)ccc2nc1C#Cc1ccc(N(C)C)cc1 | Active | Active | Active | Active | Active | – | –
758 nM | 30% | – | CN(C)CCOc1nc2ccccc2nc1C#Cc1ccccc1 | Active | Active | Active | Active | Active | – | –
1780 nM | – | – | CCN(CC)CCOc1nc2cc(NC(=O)c3ccc(C)cc3)ccc2nc1C#Cc1ccc(OC)cc1C | Active | Active | Active | Active | Active | – | –
5010 nM | 30% | – | COc1nc2ccc(NC(=O)Nc3ccc(C(C)(C)C)cc3)cc2nc1NCCN1CCCCC1 | Active | Active | Active | Active | Active | Active | –
905 nM | 30% | – | Cc1ccc2nc(OCCC3CCCN3C)c(C#Cc3ccccc3)nc2c1 (stereo not given) | Active | Active | Active | Active | Active | – | Dose-dependent effect
1320 nM | – | – | Cc1ccc(C#Cc2nc3ccccc3nc2OCCN2CCCC2)cc1 | Active | Active | Active | Active | Active | – | –
3540 nM | – | – | COc1cccc(C#Cc2nc3ccc(NC(=O)c4ccc(F)cc4)cc3nc2OC2CCN(C)CC2)c1 | Active | Active | Active | Active | Active | – | –
4760 nM | 30% | – | Cc1ccc(C#Cc2nc3ccc(NC(=O)N4CCN(c5ccccn5)CC4)cc3nc2OCCN2CCCC2)cc1 | Active | Active | Active | Active | Active | – | Dose-dependent effect
1890 nM | – | – | COc1cccc2nc(OCCN3CCCC3)c(C#Cc3ccccc3)nc12 | Active | Active | Active | Active | Active | – | Dose-dependent effect
2340 nM | > 80% | > 80% | COc1ccc(C#Cc2nc3cc(F)ccc3nc2OCCOCCN(C)C)cc1 | Active | Active | Active | Active | Active | Active | –

SMILES | IC50 [1] | inhibition [6] | inhibition [8] | Activity [2] | Activity [3] | inhibition [4] | Activity [5] | inhibition [7] | inhibition [9] | inhibition [10]
COc1c(C[C@@H](C)OC(=O)Oc2ccc(O)cc2)c2c3c(C[C@@H](C)OC(=O)c4ccccc4)c(OC)c(=O)c4c(O)cc(OC)c(c5c(OC)cc(O)c(c1=O)c52)c43 [CALPHOSTIN C] | 3200 nM | – | – | – | – | – | – | – | – | –
